Data published in ChEMBL document CHEMBL4177768, “Synthesis and Biological Evaluation of Derivatives of Indoline as Highly Potent Antioxidant and Anti-inflammatory Agents” (J Med Chem, 2018).
Calls of active or inactive are those of the source. No cut-off for these calls is given here.

Columns and labels:
RAW264.7 [1] = assay: Antiinflammatory activity in mouse RAW264.7 cells assessed as reduction in LPS-induced TNF-alpha production at 1 pM to 100 nM incubated for 2 hrs prior to LPS challenge measured after 8 hrs by ELISA; type: functional, cell-based
Summary of the method: (§1)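 RAW 264.7 macrophages were plated at 1×10^5 per well, grown overnight and washed with PBS. Compounds in water (final 1 pM-100 nM, medium with 2% FCS) were added 2 h at 37 °C before E. coli 0111:B4 LPS, 2.5 µg/mL. TNF-α was sampled at 8 h; IL-6 and nitrite (Griess) at 24 h. ELISA was used for cytokines. Values are % of the LPS + medium value in each experiment. Budesonide was the reference. 2-3 experiments, 6 wells per concentration.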

RAW264.7 [2] = assay: Antiinflammatory activity in mouse RAW264.7 cells assessed as reduction in LPS-induced nitric oxide production at 1 pM to 100 nM incubated for 2 hrs prior to LPS challenge measured after 24 hrs by Griess assay; type: functional, cell-based; summary of the method: as §1
RAW264.7 [3] = assay: Cytoprotective activity against H2O2-induced oxidative stress in mouse RAW264.7 cells assessed as decrease in caspase-3 activity at 1 pM incubated for 4 hrs prior to H2O2 addition measured after 90 mins by caspase-GloR reagent-based luminescence assay relative to control; type: functional
Summary of the method: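 RAW 264.7 macrophages were pretreated with compound (1 pM or 1 nM) 4 h before H2O2 100 µM. Medium was replaced with fresh DMEM after 90 min and plates were incubated overnight. Caspase-Glo 3/7 reagent was added and luminescence read after 30 min at room temperature. Mean ± SD, 4-6 replicates.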

RAW264.7 [4] = assay: Cytoprotective activity against H2O2-induced oxidative stress in mouse RAW264.7 cells assessed as cell viability at 100 nM incubated for 2 hrs prior to H2O2 addition measured after 24 hrs by MTT assay (reference value: 68 to 72.8%); type: functional; conditions: read-out: Activity
RAW264.7 [5] = assay: Antiinflammatory activity in mouse RAW264.7 cells assessed as reduction in LPS-induced TNF-alpha production at 100 pM to 100 nM incubated for 2 hrs prior to LPS challenge measured after 8 hrs by ELISA; type: functional, cell-based; summary of the method: as §1
RAW264.7 [6] = assay: Antiinflammatory activity in mouse RAW264.7 cells assessed as reduction in LPS-induced IL-6 production at 100 pM to 100 nM incubated for 2 hrs prior to LPS challenge measured after 24 hrs by ELISA; type: functional, cell-based; summary of the method: as §1
[7] = Cytotoxicity against mouse RAW264.7 cells assessed as cell viability at 10^-11 M after 24 hrs by MTT assay relative to control; type: cell-based; conditions: read-out: Activity
Summary of the method: (§2)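 RAW 264.7 cells, seeded at 1×10^4 cells/mL and incubated 24 h, were exposed to compound from 1 pM to 100 nM. Viability was read by MTT (final 0.5 mg/mL, 1 h at 37 °C), with formazan dissolved in DMSO and OD at 570 nm. Results are compared with medium-only cells.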

RAW264.7 [8] = assay: Antiinflammatory activity in mouse RAW264.7 cells assessed as reduction in LPS-induced nitric oxide production at 1 nM incubated for 2 hrs prior to LPS challenge measured after 24 hrs by Griess assay; type: functional; summary of the method: as §1
[9] = Cytotoxicity against mouse RAW264.7 cells assessed as cell viability at 10^-7 M after 24 hrs by MTT assay relative to control; type: cell-based; conditions: read-out: Activity; summary of the method: as §2
[10] = Cytotoxicity against mouse RAW264.7 cells assessed as cell viability at 10^-8 M after 24 hrs by MTT assay relative to control; type: cell-based; conditions: read-out: Activity; summary of the method: as §2
[11] = Cytotoxicity against mouse RAW264.7 cells assessed as cell viability at 10^-9 M after 24 hrs by MTT assay relative to control; type: cell-based; conditions: read-out: Activity; summary of the method: as §2
[12] = Cytotoxicity against mouse RAW264.7 cells assessed as cell viability at 10^-12 M after 24 hrs by MTT assay relative to control; type: cell-based; conditions: read-out: Activity; summary of the method: as §2
[13] = Cytotoxicity against mouse RAW264.7 cells assessed as cell viability at 10^-10 M after 24 hrs by MTT assay relative to control; type: cell-based; conditions: read-out: Activity; summary of the method: as §2
RAW264.7 [14] = assay: Antiinflammatory activity in mouse RAW264.7 cells assessed as reduction in LPS-induced nitric oxide production at 100 pM incubated for 2 hrs prior to LPS challenge measured after 24 hrs by Griess assay; type: functional; summary of the method: as §1
RAW264.7 [15] = assay: Antiinflammatory activity in mouse RAW264.7 cells assessed as reduction in LPS-induced IL-6 production at 100 pM incubated for 2 hrs prior to LPS challenge measured after 24 hrs by ELISA; type: functional; summary of the method: as §1
RAW264.7 [16] = assay: Antiinflammatory activity in mouse RAW264.7 cells assessed as reduction in LPS-induced TNF-alpha production at 100 pM incubated for 2 hrs prior to LPS challenge measured after 8 hrs by ELISA; type: functional; summary of the method: as §1
RAW264.7 [17] = assay: Antiinflammatory activity in mouse RAW264.7 cells assessed as reduction in LPS-induced TNF-alpha production at 1 nM incubated for 2 hrs prior to LPS challenge measured after 8 hrs by ELISA; type: functional; summary of the method: as §1
RAW264.7 [18] = assay: Antiinflammatory activity in mouse RAW264.7 cells assessed as reduction in LPS-induced IL-6 production at 1 nM incubated for 2 hrs prior to LPS challenge measured after 24 hrs by ELISA; type: functional; summary of the method: as §1
RAW264.7 [19] = assay: Antiinflammatory activity in mouse RAW264.7 cells assessed as reduction in LPS-induced IL6 production at 1 pM to 100 nM incubated for 2 hrs prior to LPS challenge measured after 24 hrs by ELISA; type: functional, cell-based; summary of the method: as §1
RAW264.7 [20] = assay: Cytoprotective activity against H2O2-induced oxidative stress in mouse RAW264.7 cells assessed as cell viability at 1 pM incubated for 2 hrs prior to H2O2 addition measured after 24 hrs by MTT assay (reference value: 68 to 72.8%); type: functional; conditions: read-out: Activity
RAW264.7 [21] = assay: Cytoprotective activity against H2O2-induced oxidative stress in mouse RAW264.7 cells assessed as cell viability at 10 nM incubated for 2 hrs prior to H2O2 addition measured after 24 hrs by MTT assay (reference value: 68 to 72.8%); type: functional; conditions: read-out: Activity
RAW264.7 [22] = assay: Cytoprotective activity against H2O2-induced oxidative stress in mouse RAW264.7 cells assessed as decrease in LDH release at 1 pM incubated for 2 hrs prior to H2O2 addition by colorimetric assay relative to control; type: functional; design: scale not given: the % may be the effect or the level left
Summary of the method: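 RAW 264.7 cells were seeded and pretreated with compound before H2O2 100 µM, in serum-free medium. Collected medium was centrifuged and incubated with reaction mix 30 min at room temperature. LDH was measured as NADH formation by colorimetric read at 490 nm. n = 8-10 replicates per concentration.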

RAW264.7 [23] = assay: Cytoprotective activity against H2O2-induced oxidative stress in mouse RAW264.7 cells assessed as decrease in LDH release at 1 pM incubated for 2 hrs prior to H2O2 addition by colorimetric assay relative to control; design: scale not given: the % may be the effect or the level left

SMILES: Cc1ccc(S(C)(=O)=O)cc1.Cc1ccc(S(C)(=O)=O)cc1.NCCCN1CCc2cccc(OCc3ccccc3)c21
- Activity (RAW264.7 [1]): Dose-dependent effect
- Activity (RAW264.7 [2]): Dose-dependent effect
- Activity (RAW264.7 [3]): inactive
- viability at 0.1 µM (RAW264.7 [4]): 79.3%

SMILES: CC(C)NCCCN1CCc2cccc(O)c21.Cc1ccc(S(C)(=O)=O)cc1.Cc1ccc(S(C)(=O)=O)cc1
- Activity (RAW264.7 [5]): inactive
- Activity (RAW264.7 [6]): inactive

SMILES: COC(=O)CCC1CNc2ccccc21 (configuration not stated)
- viability at 24 h, 1e-05 µM [7]: 93.2%
- Activity (RAW264.7 [8]): Active
- viability at 24 h, 0.1 µM [9]: 92.9%
- viability at 24 h, 0.01 µM [10]: 94.5%
- viability at 24 h, 0.001 µM [11]: 97.1%
- viability at 24 h, 1e-06 µM [12]: 99.5%
- viability at 24 h, 0.0001 µM [13]: 96.6%
- Activity (RAW264.7 [14]): Active
- Activity (RAW264.7 [15]): Active
- Activity (RAW264.7 [16]): Active
- Activity (RAW264.7 [17]): Active
- Activity (RAW264.7 [18]): Active

SMILES: CC(C)NC(=O)CCN1CCc2cc(Cl)ccc21
- viability at 24 h, 1e-05 µM [7]: 96.3%
- Activity (RAW264.7 [1]): inactive
- Activity (RAW264.7 [19]): inactive
- Activity (RAW264.7 [2]): inactive
- viability at 24 h, 0.1 µM [9]: 103%
- viability at 24 h, 0.01 µM [10]: 104%
- viability at 24 h, 0.001 µM [11]: 97.9%
- viability at 24 h, 1e-06 µM [12]: 95.6%
- viability at 24 h, 0.0001 µM [13]: 98.2%
- viability at 1 pM (RAW264.7 [20]): 95.7%

SMILES: COC(=O)CCN1CCc2ccc(C)cc21
- Activity (RAW264.7 [1]): inactive
- Activity (RAW264.7 [19]): inactive
- viability at 0.01 µM (RAW264.7 [21]): 87.2%
- Activity (RAW264.7 [2]): inactive

SMILES: CC(C)NC(=O)CCN1CCc2ccc(F)cc21
- Activity (RAW264.7 [1]): inactive
- Activity (RAW264.7 [19]): inactive
- Activity (RAW264.7 [2]): inactive
- viability at 0.1 µM (RAW264.7 [4]): 86.9%

SMILES: Cl.OCCCN1CCc2ccccc21
- Activity (RAW264.7 [22]): 16%
- Activity (RAW264.7 [5]): Active
- viability at 24 h, 1e-05 µM [7]: 89.9%
- viability at 24 h, 0.1 µM [9]: 94.4%
- Activity (RAW264.7 [6]): Active
- viability at 24 h, 0.01 µM [10]: 92.3%
- viability at 24 h, 0.001 µM [11]: 95.1%
- viability at 24 h, 1e-06 µM [12]: 89.5%
- viability at 24 h, 0.0001 µM [13]: 91.6%
- Activity (RAW264.7 [23]): 16%
- viability at 0.1 µM (RAW264.7 [4]): 89.8%
